Reference: ChEMBL document CHEMBL1944586, “Malaria-infected mice are completely cured by one 6 mg/kg oral dose of a new monomeric trioxane sulfide combined with mefloquine” (J Med Chem, 2012)

Legend:
Plasmodium berghei [1] = test: Antimalarial activity against Plasmodium berghei ANKA infected in C57BL/6 mouse assessed as host survival at 15 mg/kg, po administered 24 hrs post-infection (reference value: 6.8 days); format: functional
Plasmodium berghei [2] = test: Antimalarial activity against Plasmodium berghei ANKA infected in C57BL/6 mouse assessed as host survival at 18 mg/kg, po administered 24 hrs post-infection (reference value: 6.8 days); format: functional
Plasmodium berghei [3] = test: Antimalarial activity against Plasmodium berghei ANKA infected in C57BL/6 mouse assessed as decrease in parasitemia at 15 mg/kg, po administered 24 hrs post-infection measured after 3 days by Giemsa microscopy relative to vehicle treated control; format: functional; design: scale not given: the % may be the effect or the level left
In short: (§1)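 Male C57BL/6J mice, 5 weeks old, about 20 g, infected i.p. on day 0 with 5 × 10⁷ P. berghei ANKA-parasitized erythrocytes. At 24 h post-infection, four mice per group received one oral dose in 7:3 Tween 80:ethanol diluted in water: trioxane 6 mg/kg plus mefloquine HCl 18 mg/kg, or trioxane 7.5 mg/kg plus mefloquine HCl 15 mg/kg. Untreated infected controls were included. Blood parasitemia was read by Giemsa microscopy.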

Plasmodium berghei [4] = test: Antimalarial activity against Plasmodium berghei ANKA infected in C57BL/6 mouse assessed as decrease in parasitemia at 18 mg/kg, po administered 24 hrs post-infection measured after 3 days by Giemsa microscopy relative to vehicle treated control; format: functional; design: scale not given: the % may be the effect or the level left; in short: as §1
Plasmodium falciparum = test: Antimalarial activity against Plasmodium falciparum NF54; format: functional, organism-based
Plasmodium berghei [5] = test: Antimalarial activity against Plasmodium berghei ANKA infected in C57BL/6 mouse assessed as host survival at 100 mg/kg, po administered 24 hrs post-infection (reference value: 6.8 days); format: functional
Mus musculus = test: Toxicity in Plasmodium berghei ANKA infected C57BL/6 mouse assessed as effect on longevity at 100 mg/kg, po administered 24 hrs post-infection measured after 3 days; format: organism-based; design: dose 100 mg/kg, route oral; settings: in vivo, 72 h

O[C@@H](c1cc(C(F)(F)F)nc2c(C(F)(F)F)cccc12)[C@H]1CCCCN1 (relative stereo) [(S,R)-MEFLOQUINE]
Survival (Plasmodium berghei [1]): 15.5 days | Survival (Plasmodium berghei [2]): 19.8 days | Activity (Plasmodium berghei [3]): >99.9% | Activity (Plasmodium berghei [4]): >99.9%

CCCCN(CCCC)CC(O)c1cc(Cl)cc2c1-c1ccc(Cl)cc1/C2=C/c1ccc(Cl)cc1 (stereo not given) [LUMEFANTRINE]
Activity (Plasmodium berghei [4]): >99.9%

C[C@H]1[C@@H](CCC(=O)Nc2cccc([S@@+](C)[O-])c2)O[C@@H]2O[C@@]3(C)CC[C@H]4[C@H](C)CC[C@@H]1[C@@]24OO3
EC50 (Plasmodium falciparum): 29 nM

C[C@H]1[C@@H](CCC(=O)Nc2cccc(S(C)(=O)=O)c2)O[C@@H]2O[C@@]3(C)CC[C@H]4[C@H](C)CC[C@@H]1[C@@]24OO3
EC50 (Plasmodium falciparum): 21 nM

CSc1cccc(NC(=O)CC[C@H]2O[C@@H]3O[C@@]4(C)CC[C@H]5[C@H](C)CC[C@@H]([C@H]2C)[C@@]35OO4)c1
Survival (Plasmodium berghei [5]): 15 days | EC50 (Plasmodium falciparum): 9.1 nM | Activity (Mus musculus): Non-toxic

C[C@H]1[C@@H](CCC(=O)Nc2cccc([S@+](C)[O-])c2)O[C@@H]2O[C@@]3(C)CC[C@H]4[C@H](C)CC[C@@H]1[C@@]24OO3
EC50 (Plasmodium falciparum): 23 nM

C[C@@H]1CC[C@H]2[C@@H](C)C(=O)O[C@@H]3O[C@@]4(C)CC[C@@H]1[C@]32OO4 [ARTEMISININ]
EC50 (Plasmodium falciparum): 10 nM

CSc1cc(NC(=O)CC[C@H]2O[C@@H]3O[C@@]4(C)CC[C@H]5[C@H](C)CC[C@@H]([C@H]2C)[C@@]35OO4)cc(SC)c1
Survival (Plasmodium berghei [5]): 7.5 days | EC50 (Plasmodium falciparum): 6.5 nM | Activity (Mus musculus): Non-toxic
